Source: publication PMC2692831 (Chemistry & biology, 2009)

Tests used:
[1] = tested on: brain and liver proteomes; experiment: CC-ABPP of in vivo protein targets of alkyne analogues; details: 10 mg/kg, i.p., 2 hr, FAAH(+/+) and (-/-) mice
In short: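 Alkyne-tagged test compound given i.p. at 10 mg/kg to FAAH(+/+) and FAAH(-/-) mice; vehicle-treated mice of both genotypes served as controls. After 2 hr, mice were sacrificed and brain and liver proteomes collected. Proteomes were conjugated to a rhodamine-azide tag under click-chemistry conditions and resolved by gel with in-gel fluorescence scanning. FAAH was assigned as the 60 kDa band missing in FAAH(-/-) mice.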

[2] = tested on: brain and liver levels of AEA, PEA, OEA, 2-AG; experiment: Tissue levels of FAAH substrates; format: in vivo, mice
FAAH in the brain = biological target: T1, FAAH in the brain (Mus musculus, UniProt O08914); experiment: Competitive ABPP with FP-rhodamine, brain of treated mice; format: in vivo; details: for inactivation of FAAH in the brain: time course 1 to 24 hrs
T1 sequence (O08914 1-579): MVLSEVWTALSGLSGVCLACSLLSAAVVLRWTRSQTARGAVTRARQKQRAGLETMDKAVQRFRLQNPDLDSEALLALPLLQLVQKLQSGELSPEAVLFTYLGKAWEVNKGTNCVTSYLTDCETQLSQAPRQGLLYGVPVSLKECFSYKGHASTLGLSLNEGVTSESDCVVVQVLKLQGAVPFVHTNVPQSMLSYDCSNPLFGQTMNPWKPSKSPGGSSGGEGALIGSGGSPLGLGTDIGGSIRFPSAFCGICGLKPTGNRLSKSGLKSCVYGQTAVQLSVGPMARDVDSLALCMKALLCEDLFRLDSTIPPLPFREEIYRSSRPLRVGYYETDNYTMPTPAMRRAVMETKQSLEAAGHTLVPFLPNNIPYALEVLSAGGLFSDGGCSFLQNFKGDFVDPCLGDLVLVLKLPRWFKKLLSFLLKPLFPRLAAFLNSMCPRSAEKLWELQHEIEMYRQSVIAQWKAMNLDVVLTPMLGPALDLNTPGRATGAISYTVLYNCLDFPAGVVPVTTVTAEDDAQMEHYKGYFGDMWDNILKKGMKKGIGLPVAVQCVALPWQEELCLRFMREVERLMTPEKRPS

[3] = tested on: liver serine hydrolases (carboxylesterases); experiment: Competitive ABPP with FP-rhodamine, liver of treated mice; format: in vivo; details: 10 mg/kg, i.p., 2 hr
rFAAH = biological target: T2, rFAAH (Rattus norvegicus, UniProt P97612); experiment: Inhibitor potency; format: biochemical; details: read-out: kinact/Ki rFAAH
T2 sequence (P97612 1-579): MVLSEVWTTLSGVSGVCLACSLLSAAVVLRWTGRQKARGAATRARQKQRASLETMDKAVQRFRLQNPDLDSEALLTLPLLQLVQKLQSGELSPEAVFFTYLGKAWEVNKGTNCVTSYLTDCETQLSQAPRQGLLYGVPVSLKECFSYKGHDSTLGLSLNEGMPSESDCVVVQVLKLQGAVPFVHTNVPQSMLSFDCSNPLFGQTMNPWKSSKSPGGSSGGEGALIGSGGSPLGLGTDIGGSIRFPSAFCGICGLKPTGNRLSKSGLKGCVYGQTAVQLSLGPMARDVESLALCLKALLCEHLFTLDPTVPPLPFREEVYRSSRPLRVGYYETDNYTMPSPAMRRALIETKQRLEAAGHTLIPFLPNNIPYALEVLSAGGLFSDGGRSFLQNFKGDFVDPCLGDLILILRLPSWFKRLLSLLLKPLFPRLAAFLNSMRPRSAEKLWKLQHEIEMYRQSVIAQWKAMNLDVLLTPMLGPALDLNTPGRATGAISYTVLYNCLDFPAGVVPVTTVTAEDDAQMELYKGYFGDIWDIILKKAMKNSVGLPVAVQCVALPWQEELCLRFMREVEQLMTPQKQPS
In short: (§1)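 Purified recombinant FAAH (human, rat, or humanized rat h/rFAAH) in an enzyme-coupled assay with oleamide as substrate. FAAH hydrolysis releases ammonia, which is coupled to stoichiometric NAD+ formation, read continuously. NAD+ production is linear over 40 min without inhibitor. Test compound is added from a DMSO stock. kinact and Ki are derived from progress curves and saturation plots fitted to a covalent inactivation model.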

[4] = tested on: FAAH activity and NAEs in brain, blood leukocytes/plasma, liver; experiment: FAAH activity and NAE levels in tissues and blood of treated rats; format: in vivo, rat; details: 4 hr
[5] = tested on: CFA model of inflammatory pain; experiment: CFA model of inflammatory pain, mechanical allodynia; format: in vivo, rat; details: for effect on mechanical allodynia in rats not treated with PF-3845: SR141716 10 mg/kg, SR144528 30 mg/kg, i.p.
In short: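 Male Sprague-Dawley rats (200–250 g) received 0.15 ml CFA into the left hind paw plantar surface. On day 5, mechanical paw withdrawal thresholds were taken with von Frey hairs by the Dixon up-down method. Test compound was then given orally (1–30 mg/kg) in 5% N,N-dimethylacetamide/95% (40% 2-hydroxypropyl-β-cyclodextrin in water), and thresholds were re-measured 4 hr post-dose. Naproxen (10 mg/kg p.o.) served as reference. n=8/group; ANOVA, unpaired t-tests.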

human FAAH-2 = biological target: T3, human FAAH-2 (Homo sapiens, UniProt Q6GMR7); experiment: Inhibition of FAAH-2; format: biochemical
T3 sequence (Q6GMR7 1-532): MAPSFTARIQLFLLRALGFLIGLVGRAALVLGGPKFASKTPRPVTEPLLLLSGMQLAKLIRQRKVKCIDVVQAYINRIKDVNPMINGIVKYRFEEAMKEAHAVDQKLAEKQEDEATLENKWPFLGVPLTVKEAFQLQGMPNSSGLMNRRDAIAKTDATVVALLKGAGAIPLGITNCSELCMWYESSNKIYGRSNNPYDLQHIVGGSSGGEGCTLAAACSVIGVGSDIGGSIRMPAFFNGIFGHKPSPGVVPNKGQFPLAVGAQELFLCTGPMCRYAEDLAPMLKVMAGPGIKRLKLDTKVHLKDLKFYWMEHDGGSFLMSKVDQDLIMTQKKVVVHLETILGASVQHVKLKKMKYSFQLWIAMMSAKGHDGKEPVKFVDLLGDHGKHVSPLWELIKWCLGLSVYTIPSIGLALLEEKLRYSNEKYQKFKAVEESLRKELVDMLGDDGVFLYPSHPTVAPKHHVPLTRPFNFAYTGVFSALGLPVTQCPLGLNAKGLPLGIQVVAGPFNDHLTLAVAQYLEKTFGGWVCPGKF

[6] = biological target: T4, h/rFAAH ('humanized' rat-FAAH) (Rattus norvegicus, UniProt P97612, A377T/F194Y/I491V/L192F/S435N/V495M); experiment: Inhibitor potency; format: biochemical; details: read-out: kinact/Ki h/rFAAH
T4 sequence (P97612 30-579 L192F/F194Y/A377T/S435N/I491V/V495M limits assumed): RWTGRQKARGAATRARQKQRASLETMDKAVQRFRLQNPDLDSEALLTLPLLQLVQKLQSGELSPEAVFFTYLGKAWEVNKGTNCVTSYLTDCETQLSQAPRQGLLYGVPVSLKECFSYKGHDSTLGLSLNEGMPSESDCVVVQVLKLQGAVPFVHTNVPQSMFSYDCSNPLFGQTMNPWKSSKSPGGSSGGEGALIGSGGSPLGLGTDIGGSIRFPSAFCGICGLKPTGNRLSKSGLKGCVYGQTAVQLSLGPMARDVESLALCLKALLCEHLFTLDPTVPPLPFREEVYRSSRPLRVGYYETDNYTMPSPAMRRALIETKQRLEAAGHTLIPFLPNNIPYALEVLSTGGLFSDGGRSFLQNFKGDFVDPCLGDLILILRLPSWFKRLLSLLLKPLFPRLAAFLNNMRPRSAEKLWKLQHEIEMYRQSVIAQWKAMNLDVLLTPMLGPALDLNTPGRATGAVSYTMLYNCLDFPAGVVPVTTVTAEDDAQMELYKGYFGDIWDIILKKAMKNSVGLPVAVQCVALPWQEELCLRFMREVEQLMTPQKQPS
In short: as §1

FAAH [7] = biological target: T5, FAAH (Homo sapiens, UniProt O00519); experiment: Inhibitor potency; format: biochemical; details: read-out: kinact/Ki hFAAH
T5 sequence (O00519 1-579): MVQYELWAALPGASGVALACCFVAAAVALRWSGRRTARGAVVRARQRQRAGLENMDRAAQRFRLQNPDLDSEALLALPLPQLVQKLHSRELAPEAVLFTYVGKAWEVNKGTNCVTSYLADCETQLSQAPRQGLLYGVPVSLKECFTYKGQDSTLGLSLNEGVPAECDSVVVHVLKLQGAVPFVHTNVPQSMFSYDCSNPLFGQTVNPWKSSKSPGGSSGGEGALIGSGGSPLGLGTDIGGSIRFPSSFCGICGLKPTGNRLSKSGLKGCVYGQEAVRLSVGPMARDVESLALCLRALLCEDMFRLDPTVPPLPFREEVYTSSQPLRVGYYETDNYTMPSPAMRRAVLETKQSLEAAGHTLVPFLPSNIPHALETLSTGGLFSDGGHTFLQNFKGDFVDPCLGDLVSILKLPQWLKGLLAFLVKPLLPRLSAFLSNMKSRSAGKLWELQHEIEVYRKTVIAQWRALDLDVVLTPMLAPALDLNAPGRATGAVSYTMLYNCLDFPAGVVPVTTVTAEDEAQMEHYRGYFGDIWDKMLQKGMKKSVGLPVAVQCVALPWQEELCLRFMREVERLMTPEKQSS
In short: as §1

FAAH [8] = biological target: T5, FAAH; experiment: FAAH inhibition kinetics, enzyme-coupled assay with oleamide as substrate; format: biochemical

Compound: C#CCCCCCCCCCNC(=O)Oc1cccc(-c2cccc(C(N)=O)c2)c1 [JP104]
- proteins labeled in brain (CC-ABPP) ([1]; brain): selectively reacted with a single protein in mouse brain
- proteins labeled in liver (CC-ABPP) ([1]; liver): labeling a number of proteins that were found in both FAAH(+/+) and (-/-) mice

Compound: NC(=O)c1cccc(-c2cccc(OC(=O)NC3CCCCC3)c2)c1 [URB597, cyclohexyl carbamic acid 3′-carbamoyl-biphenyl-3-yl ester, reference compound]
- time by which AEA levels return to near-baseline ([2]; 10 mg/kg, i.p., mice, brain): up to 7 hrs
- inhibition of other FP-reactive serine hydrolases in brain (FAAH in the brain; 10 mg/kg, i.p., mice): none of the other FP-reactive serine hydrolases in this tissue were inhibited
- brain FAAH activity at 24 hr (FAAH in the brain; 10 mg/kg, i.p., mice, 24 hr): nearly wild type levels of brain FAAH activity
- inactivation of FAAH in the brain (FAAH in the brain; 10 mg/kg, i.p., mice): rapid and complete inactivation of FAAH in the brain
- blockade of FP-labeling of additional liver serine hydrolases [3]: blocked FP-labeling of several additional liver serine hydrolases

Compound: O=C(Nc1cccnc1)N1CCC(Cc2cccc(Oc3ccc(C(F)(F)F)cn3)c2)CC1 [PF-3845]
- kinact/KI (rFAAH): 3900 ± 780 M⁻¹ s⁻¹
- levels of 2-AG in brain or liver ([2]; 10 mg/kg, i.p., mice): did not show changes
- elevations in brain levels of AEA (and other NAEs PEA, OEA) ([2]; 10 mg/kg, i.p., mice, brain): > 10 fold
- time NAE elevations maintained at maximal levels (up to) ([2]; 10 mg/kg, i.p., mice, brain): 7 to 12 h
- time of peak elevation in NAEs ([2]; 10 mg/kg, i.p., mice, brain): ~3 h
- AEA, PEA, OEA levels at 24 hrs post-treatment ([2]; 10 mg/kg, i.p., mice, brain, 24 hrs): significant elevations
- AEA, PEA and OEA levels in liver tissue ([2]; 10 mg/kg, i.p., mice, liver): significant elevations
- endocannabinoid (AEA or 2-AG) levels in FAAH(-/-) mice ([2]; FAAH(-/-) mice): did not alter
- duration of high AEA elevations ([2]; mice): at least 7 hrs
- blockade of FAAH activity at 1 mg/kg ([4]; 1 mg/kg p.o.): near-complete blockade of FAAH activity
- elevations in AEA at 1 mg/kg ([4]; 1 mg/kg p.o.): close to maximal elevations in AEA
- increase of OEA and PEA in brain ([4]; p.o., brain): ~10 fold
- maximal elevation of AEA in brain and plasma ([4]; p.o., brain and plasma): ~10 fold
- increase of OEA and PEA in plasma ([4]; p.o., plasma): ~3 fold
- inhibition of other FP-reactive serine hydrolases in brain (FAAH in the brain; 10 mg/kg, i.p., mice): none of the other FP-reactive serine hydrolases in this tissue were inhibited
- inactivation of FAAH in the brain (FAAH in the brain; 10 mg/kg, i.p., mice): rapid and complete inactivation of FAAH in the brain
- inhibition at 10 mg/kg (FAAH in the brain; mouse, ip, read-out: brain FAAH inhibited at 24 hr): > 75%
- efficacy in CFA model at 1 mg/kg ([5]; 1 mg/kg p.o., 4 hr): efficacy was not observed
- inhibition of mechanical allodynia, time course 2-8 hrs ([5]; 10 mg/kg, p.o., 2-8 hrs post-administration): significant inhibition of mechanical allodynia at all time points tested
- minimum effective dose (MED), inhibition of mechanical allodynia ([5]; p.o., 1-30 mg/kg, rats, 4 hr post-dosing): 3 mg/kg
- inhibition of pain responses at 10 and 30 mg/kg ([5]; p.o., 10 and 30 mg/kg, versus naproxen 10 mg/kg p.o.): equivalent, if not greater degree than the nonsteroidal anti-inflammatory drug naproxen
- IC50 (human FAAH-2): > 10 µM
- kinact/KI [6]: 13300 M⁻¹ s⁻¹
- kinact/KI (FAAH [7]): 12600 M⁻¹ s⁻¹
- kinact (FAAH [8]): 0.0033 ± 0.0002 s⁻¹
- kinact/KI (FAAH [8]): 14300 M⁻¹ s⁻¹
- improvement in potency (FAAH [8]; PF-3845 versus PF-750 (structure comparison)): ~20 fold
- fold higher kinact/Ki value for FAAH (FAAH [8]; compared to PF-750 or URB597): 10-20 fold

Compound: Cc1c(C(=O)NN2CCCCC2)nn(-c2ccc(Cl)cc2Cl)c1-c1ccc(Cl)cc1 [SR141716, reference compound]
- effect on mechanical allodynia in rats not treated with PF-3845 [5]: neither the CB1 nor CB2 antagonist displayed significant effects

Compound: SR144528 [reference compound]
- effect on mechanical allodynia in rats not treated with PF-3845 [5]: neither the CB1 nor CB2 antagonist displayed significant effects
